Source: PubChem BioAssay
NCF1 inh – p47phox/p22phox peptide binding inhibitors, primary screen, biochemical, uHTS, NADPH oxidase regulatory subunit; Neutrophil cytosol factor 1 (Homo sapiens), P14598; fluorescence polarization, 2 h; inhibition, % at 24.7 µM; 0.53% of 220,000 active;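 further: 0% = p47phox with labelled peptide and 100% = labelled peptide alone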
Target sequence (P14598 whole entry, looked up): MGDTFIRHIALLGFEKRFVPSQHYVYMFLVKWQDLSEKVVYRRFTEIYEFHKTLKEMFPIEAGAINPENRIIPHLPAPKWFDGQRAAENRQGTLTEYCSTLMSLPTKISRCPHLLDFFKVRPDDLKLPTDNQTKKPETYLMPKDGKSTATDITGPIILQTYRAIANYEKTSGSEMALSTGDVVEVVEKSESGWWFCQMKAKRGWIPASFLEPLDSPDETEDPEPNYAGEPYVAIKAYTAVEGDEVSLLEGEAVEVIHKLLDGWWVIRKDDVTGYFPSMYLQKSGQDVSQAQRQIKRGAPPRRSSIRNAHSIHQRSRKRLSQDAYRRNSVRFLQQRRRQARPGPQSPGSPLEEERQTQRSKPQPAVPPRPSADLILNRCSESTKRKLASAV
Diaph act CS – compounds boosting diaphorase resazurin reduction – biochemical, uHTS, resorufin fluorescence, counter-screen for diaphorase-coupled primary assays, primary screen | Diaphorase/resazurin coupled assay, 16 min; stronger effect = higher value; 1 = vehicle wells, 0 = NADH-free wells | activation factor at 20 µM | 0.005% of 190,000 active;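 active means diaphorase activity raised at least twofold by the compound at 20 µM; inactive means activation factor below 2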
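Test system: Clostridium kluyveri diaphorase, purified enzyme; input: enzyme 0.07 U/mL final; buffer or medium: 50 mM HEPES pH 7.4 with 4.542 mM MgCl2, 0.005% Tween 20; also added: 0.114 mM NADH and 0.1 mM resazurin, final amounts; schedule: 16 min enzyme reaction, ambient temperature; technique: fluorescence of resorufin, 544 nm excitation, 590 nm emission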
14-3-3 Bad PPI – inhibitors of 14-3-3 zeta/Bad binding, primary screen, biochemical, TR-FRET, bovine 14-3-3 zeta | 14-3-3 protein zeta/delta (Bos taurus), P63103 | TR-FRET 14-3-3zeta/Dy647-pBad peptide displacement, 1 h | inhibition, % at 21.7 µM | 0.71% of 220,000 active;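 active means inhibition above about 70%, limit read from the data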;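 further: 0% = full 14-3-3 plus peptide FRET controls and 100% = background without 14-3-3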
Hck-Nef inh – inhibitors of Nef-activated human Hck kinase, primary screen, biochemical, Z-Lyte FRET, 384-well, Hck-YEEI; Recombinant Hck-YEEI plus Nef, Z-Lyte FRET kinase assay; 0.68% of 220,000 active; inhibition, % at 20 µM; AID 463187, 2010; Tyrosine-protein kinase HCK (Homo sapiens), P08631;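 active means Hck-Nef kinase inhibition above about 50%, limit read from the data; inactive means inhibition below that limit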;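 further: 0% = DMSO with Hck plus Nef and 100% = Hck alone without Nef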
eIF4E 4G PPI – eIF4E–eIF4G protein interaction inhibitors, primary screen, biochemical, uHTS, TR-FRET, eIF4GI fragment | 0.37% of 220,000 active | inhibition, % at 21.7 µM | TR-FRET eIF4E-eIF4GI(517-606) binding, 2 h | Eukaryotic translation initiation factor 4E (Mus musculus) + Eukaryotic translation …;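 further: 0% = full FRET control wells and 100% = background wells lacking eIF4GI fragment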
Hck Nef conf – retest of Hck:Nef kinase inhibitor hits, confirmation, biochemical, Z-Lyte FRET, 384-well, p-Tyr peptide counterscreen; shares compounds with Hck-Nef inh; Recombinant Hck-YEEI:Nef, Z-Lyte FRET kinase assay; calls only at 10 µM; 28% of 1,300 active;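 active means average inhibition of at least 50%, with Z-scores no higher than 3 in both the phospho-tyrosine peptide and fluorescence counterscreens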
The depositor's hits bear a star; i = inactive; / = not tested or not shown; + = active, no number. Rows were chosen to be rich in hits. Some 2% of all compounds tested hit in one or more screens of this group.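 How the source made its calls, unless noted: active means inhibition above about 30% (limit read from the data); inactive means the rest.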

SMILES	NCF1 inh	Diaph act CS	14-3-3 Bad PPI	Hck-Nef inh	eIF4E 4G PPI	Hck Nef conf
CC[n+]1ccc(C)c2cc(SC(F)(F)F)ccc21	-7	1	1	72*	6	i
Cc1ccc(N/N=C/c2c(C)c(C#N)c(=O)n(C)c2O)cc1C	-15	0.3	-15	77*	2	i
C/C(=N\N(Cc1ccccc1)c1ccccc1)c1ccncc1	2	0.9	2	-2	1	/
COc1ccc(C(NC=O)c2cc(OC)c(OC)cc2Br)cc1OC (configuration not stated)	6	0.9	12	3	1	/
O=C1NCCn2ccc(=O)cc21	-6	/	27	4	-1	/
Nc1ccc(N)c(C(=O)O)c1	41*	/	96*	/	94*	/
Cc1cccc2c(SCC(=O)NCC3CCCO3)nc(-c3ccc(F)cc3)nc12 (configuration not stated)	12	1.1	2	88*	4	i
Cc1ccc(OC2=NS(=O)(=O)c3ccccc32)cc1	-19	0.8	27	-1	6	/
Nc1ncc(-n2cncn2)c(-c2ccc(Cl)cc2)n1	9	0.8	5	-9	5	/
Cc1cccc2cc(C(c3nnnn3C(C)(C)C)N3CCN(C(=O)c4ccco4)CC3)c(=O)[nH]c12 (configuration not stated)	-3	0.9	79*	-19	-3	/
COc1cccc(Nc2nc(-c3ccc(O)cc3)cs2)c1	-21	0.7	-7	2	2	/
O=C1/C(=C/c2ccco2)CCc2ccccc21	-6	0.8	13	100*	3	i
N=C1C(c2ccccc2)=C(O)CN1c1cccc(S(=O)(=O)N2CCCCC2)c1	-5	/	1	15	3	/
Cc1cc(C)c2c(N)c3ccccc3nc2n1	8	0.9	-7	53*	6	i
Cc1ccc(SC(C)C(=O)Nc2cccc(N(C)S(C)(=O)=O)c2)cc1 (configuration not stated)	1	0.8	75*	2	2	/
CNc1nnc(Sc2ncccc2[N+](=O)[O-])s1	-10	/	1	-12	-1	/
O=C(Nc1ccc2oc(=O)ccc2c1)c1ccc(-c2cccc([N+](=O)[O-])c2)o1	29	/	92*	66*	13	i
OCCN1CCN(CC(O)COc2ccc(-c3ccccc3)cc2)CC1 (configuration not stated)	5	0.9	84*	1	6	/
Cc1ccc(NC(=O)CN2C(=O)S/C(=C\c3cccn3-c3cccc(C(=O)O)c3)C2=O)c(C)c1	-94	0.9	1	78*	11	+
COc1ccc(/C=C/c2nnc(NC(=O)c3ccco3)s2)cc1	-20	/	-12	53*	2	i
CC(C)(C)C(=O)Nc1ccccc1C(=O)OCC(=O)c1ccc2c(c1)OCCO2	-8	0.7	-4	1	-4	/
Cc1ccc(NC(=O)COc2ccc(/C=C3/SC(=Nc4ccccc4)N(Cc4cccnc4)C3=O)cc2)cc1	22	1.1	9	90*	4	+
CC(NCc1ccc(F)cc1)C(=O)Nc1cc(S(=O)(=O)N2CCCCC2)ccc1Cl (configuration not stated)	-10	0.8	-2	-1	2	/
N=c1c2c(-c3ccccc3)c(-c3ccccc3)oc2ncn1CCCN1CCOCC1	-11	1	10	6	7	/
CCOC(=O)c1c(C)[nH]c(C(=O)OCC(=O)N2CCc3ccccc32)c1C	14	0.9	44	92*	-87	i
Cc1nn(-c2ccccc2)c(C)c1-c1cc(C(=O)N/N=C/c2ccc(O)cc2)[nH]n1	-53	/	-3	66*	-2	+
O=S(=O)(c1ccc(N2CCOCC2)cc1)N1CCOCC1	-12	0.9	26	6	1	/
O=C1/C(=C/C=C/c2ccco2)SC(=S)N1c1ccc(O)cc1	-63	/	63	98*	37*	+
